Bioassay records (PubChem BioAssay)
E-selectin induc: E-selectin induction in HUVECs, primary screen, imaging, HUVEC, immunofluorescence imaging, single point; P16581; normalized: neutral wells 0, TNF-alpha wells 100; activation, % at 7.58 µM; actives 0.37% (n = 260,000);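 active = mean E-selectin-positive cell signal at least 10% of the positive control, reached in at least 60% of replicates, without over 20% cell loss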
Target sequence (P16581 whole entry, looked up): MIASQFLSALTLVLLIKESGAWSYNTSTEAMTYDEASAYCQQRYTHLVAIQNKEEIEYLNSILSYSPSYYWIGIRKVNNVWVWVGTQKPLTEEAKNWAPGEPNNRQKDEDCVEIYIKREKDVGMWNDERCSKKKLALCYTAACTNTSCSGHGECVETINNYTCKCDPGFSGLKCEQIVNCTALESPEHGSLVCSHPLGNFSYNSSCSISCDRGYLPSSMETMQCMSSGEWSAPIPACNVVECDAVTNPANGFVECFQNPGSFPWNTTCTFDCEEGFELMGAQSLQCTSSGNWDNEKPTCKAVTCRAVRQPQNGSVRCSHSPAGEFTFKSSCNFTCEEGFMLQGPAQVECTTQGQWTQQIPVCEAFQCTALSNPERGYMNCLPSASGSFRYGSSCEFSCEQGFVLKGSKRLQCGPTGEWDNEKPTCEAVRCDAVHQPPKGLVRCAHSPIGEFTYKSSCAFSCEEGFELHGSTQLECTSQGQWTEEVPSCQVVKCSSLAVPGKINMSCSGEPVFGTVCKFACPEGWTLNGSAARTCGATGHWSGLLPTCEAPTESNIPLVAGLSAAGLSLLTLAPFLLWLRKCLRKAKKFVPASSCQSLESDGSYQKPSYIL
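Test system: HUVEC; input: 3,000 HUVEC/well; measured by: immunofluorescence imaging; read-out: % PE-positive cells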
FGF22 binding: binders of human FGF22 protein, primary screen, FGF22 synaptogenesis inhibitor project, biophysical, thermal shift, single point. recombinant FGF22 thermal shift, SYPRO orange fluorescence; percent of sucrose octasulfate shift, DMSO zero. activity (Tm shift, normalised), % at 9.99 µM. actives 1.5% (n = 340,000);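 active = mean Tm shift, scaled 0 neutral to 100 positive control, at about 1.3% or above, every replicate too, limit read from the data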
C2C12 statin: suppressors of statin myotoxicity in C2C12 myotubes, primary screen, cell-based, single point, plate reader | C2C12 myotubes + simvastatin, ATP luminescence, 48 h; scaled: DMSO 0, geranylgeraniol control 100 | rescue of ATP level, % at 7.49 µM | actives 0.78% (n = 330,000) | AID 602340, 2012;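 active = mean ATP rescue above about 67%, or every replicate alone reaching that limit, limit read from the data, passing the limit was not always enough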;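 note: myotubes were challenged with 10 µM simvastatin during compound exposure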
SIRT5 inh: SIRT5 desuccinylase inhibitors, primary screen, biochemical, fluorescence imaging, single point, set 5. Purified SirT5, succinyl-peptide AMC, trypsin-coupled fluorescence. inhibition, % at 15 µM. actives 1.1% (n = 330,000). NAD-dependent protein deacylase sirtuin-5, mitochondrial (Homo sapiens), Q9NXA8; in the data active = inhibition above about 15%
FN deposition inh: inhibitors of fibronectin matrix deposition, primary screen, AH1F cells, Alexa488-fibronectin fluorescence, plate reader. AH1F fibroblasts, overnight. inhibition, % at 12.6 µM. actives 0.086% (n = 350,000);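 active = mean inhibition across replicates of 30% or more, regardless of how many single replicates reach that level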;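 note: positive control wells lacked labelled fibronectin entirely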
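Test system: AH1F fibroblast monolayer depositing Alexa488-labelled fibronectin into matrix. Input: 10000 cells per well. Technique: fluorescence, ex 485 nm, em 525 nm. Buffer or medium: DMEM plus 2% serum, read in PBS. Timing: 1 h cell adhesion before compound, then overnight fibronectin incubation. Compound: single dose, pinned. Read-out basis: inhibition from reduced deposited-fibronectin fluorescence.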
Ecoli rRNA inh: reduced GFP signal of wild-type E. coli, primary screen, bacterial rRNA inhibitor project, GFP/RFP fluorescence, OD600, single point. GFP signal change (wild-type ribosome), % (no concentration beside the values). actives 1.6% (n = 350,000). E. coli WT GFP vs humanized-ribosome RFP mutants, 24 h; hits give low values; DMSO median 0, no signal -100;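 active = significant combined selectivity score with lowered wild-type GFP, culture density cut under 30%, mutant RFP and density less affected; inactive = any of these conditions unmet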
Starred values were filed as active, the others as inactive; · = no result given; ! = not active in a repeat. Only some compounds are listed: those with a hit (about 4% of all), similar ones and a draw of the others.

SMILES	E-selectin induc	FGF22 binding	C2C12 statin	SIRT5 inh	FN deposition inh	Ecoli rRNA inh
Cc1ccc(Oc2c(CO)c(-c3ccccc3)nn2C)cc1	-3	0	·	-1	-5	-24*
COc1ccccc1-c1nnc(NC(=O)CSc2nncn2C)s1	37*	0	·	-2	6	-3
CC1c2ccsc2CCN1S(=O)(=O)c1cccs1 (centres undefined)	0	0	·	0	-1	-29*
COc1ccccc1NC(=O)N1CC(=O)N2[C@@H](CO)[C@H](c3ccc(C#CCC(C)C)cc3)[C@@H]2C1	·	·	·	·	·	-7
O=C(Nc1ccc(Oc2cccc(C(F)(F)F)c2)nc1)c1cccs1	0	·	-21	-2	1	-44*
CO[C@H]1CC[C@@H]2CCN(C)C(=O)[C@H](C)[C@@H](OC)CN(C)C(=O)c3cccc(C#N)c3OC[C@@H]1O2	0	0	-2	-1	7	0
CC1=NN(c2ccc(C)cc2)C(=O)/C1=C\C=C\c1ccccc1	0	0	·	-2	3	2
C[C@@H]1CN([C@H](C)CO)C(=O)c2cc(NS(=O)(=O)c3ccccc3)ccc2O[C@H]1CN(C)Cc1ccc(-c2ccccc2)cc1	0	0	-26	16*	·	-2
C[C@@H]1CN([C@H](C)CO)C(=O)c2cc(-c3ccc(F)cc3)cnc2O[C@H]1CN(C)CC1CCCC1	2	0	-18	-1	-11	8
O=C(O)Cc1sc(Nc2ccc(Cl)cc2)nc1-c1cccs1	9	1.4*	·	-1	·	-12
C#CCNC(=O)C1=C[C@@H](c2ccccc2)C[C@@H](OCCCCO)O1	0	1.7*!	10	-3	0	6
Cc1noc(C)c1S(=O)(=O)Nc1ccc2c(c1)CC(=O)N([C@H](C)CO)C[C@@H](C)[C@H](CN(C)C(=O)Nc1cccc3ccccc13)O2	32*	0	-7	5	-1	0
O=C(CSc1nc2ccccc2s1)NCc1cc([N+](=O)[O-])ccc1O	0	0	6	5	-33	-31*
CCC(=O)NC(c1ccccc1)c1c(O)ccc2ccccc12 (centres undefined)	0	0	37	-4	4	-32*
COc1ccc(C(=O)CCS(=O)(=O)c2ccc(C)cc2)cc1	0	0	-3	-3	-1	-1
COc1ccc(S(=O)(=O)Nc2ccc3c(c2)C(=O)N([C@H](C)CO)C[C@@H](C)[C@@H](CN(C)S(C)(=O)=O)OCCCC[C@@H](C)O3)cc1	0	0	·	-1	·	0
O=C(Nc1ccc(F)cc1)N1CCCCN2[C@H](CO)[C@@H](c3ccc(-c4ccccc4F)cc3)[C@H]2C1	·	-1	·	2	·	·
C=CCn1c(SCC(=O)c2ccc(O)c(O)c2)nnc1-c1ccc(OC)cc1	0	0	14	-2	1	3
Cc1ccc(C(=O)O)cc1NC(=S)NC(=O)c1ccc(-c2ccccc2)cc1	·	43*	3	1	-13	-9
Cc1cccc(C)c1NC(=O)CN(C)c1ccc(C(F)(F)F)cn1	·	43*	-1	1	-17	9
CN(C)c1ccc(/C(=N\O)C(F)(F)F)cc1	·	0	-2	1	·	-31*
CCC(=O)N1CC2(C1)[C@H](c1ccccc1)[C@H](CO)N2Cc1cccc(Cl)c1	0	0	·	-2	·	-10
CO[C@H]1CN(C)C(=O)c2cc(NC(=O)c3ccccc3F)ccc2OC[C@H](C)N(C(C)=O)C[C@H]1C	0	0	-2	0	-13	4
Cc1ccccc1CCN1CCCC(CN(C)C(=O)c2ccc3ncccc3c2)C1 (centres undefined)	68*	0	3	-1	-5	-4
C[C@@H]1CN([C@@H](C)CO)C(=O)c2cc(C#Cc3cccnc3)cnc2O[C@@H]1CN(C)C(=O)CC1CC1	1	-1	5	10	6	-1
SMILES	E-selectin induc	FGF22 binding	C2C12 statin	SIRT5 inh	FN deposition inh	Ecoli rRNA inh
N#C/C(=C\c1ccc(OCc2ccc(Cl)cc2)cc1)C(=O)Nc1cccc(C(=O)O)c1	·	0	·	7	-9	-27*
CC(C)CC#Cc1ccc2c(c1)O[C@H](CN(C)Cc1ccc(C(=O)O)cc1)[C@@H](C)CN([C@H](C)CO)S2(=O)=O	·	0	-8	29*	·	·
CCCCNC(=O)N1c2ccccc2CC1C (centres undefined)	155*	0	-16	-1	-2	13
COc1ccc2c3c(n(C)c2c1)[C@@H](CO)N(C(=O)c1cccnc1)CC31CCN(S(C)(=O)=O)CC1	0	·	·	·	·	-1
C[C@H]1CN([C@@H](C)CO)C(=O)c2cc(C3=CCCC3)cnc2O[C@@H]1CN(C)C(=O)CN1CCOCC1	0	0	41	5	-1	5
O=[N+]([O-])c1cccc(-c2csc(N/N=C/c3cccc(O)c3)n2)c1	·	0	-20	-1	2	-42*
Cc1cc(=S)[nH]c2c(C)cccc12	·	·	74*	·	·	·
Cc1ccc(S(=O)(=O)N(CC(=O)N/N=C/c2ccccc2C(=O)O)c2cc(Cl)cc(Cl)c2)cc1	-2	43*	·	-3	-8	8
C[C@H](NC(=O)C[C@H]1CC[C@@H](NC(=O)CN2CCOCC2)[C@@H](CO)O1)c1ccccc1	0	0	18	-5	-14	1
CC(C)(C)c1ccc(C(=O)N2[C@H](COCc3ccccc3)C=CS2(=O)=O)cc1	0	0	-2	20*	-23	-2
C[C@H]1CN([C@@H](C)CO)S(=O)(=O)c2ccc(C#Cc3ccc(F)cc3)cc2O[C@@H]1CN(C)S(C)(=O)=O	1	1	1	13*	-10	-3
CC(=O)c1cccc(S(=O)(=O)NCC(C)(C)N2CCOCC2)c1	2	0	0	16*	1	2
O=S(=O)(c1ccc(F)cc1)N1CCCCN2[C@H](CO)[C@@H](c3ccc(-c4ccccc4)cc3)[C@H]2C1	0	0	·	3	·	2
